Measured values reported in ChEMBL document CHEMBL5058577, “EUbOPEN Chemogenomics Library 2 (Multiplex)” (2022).

Test system: Fibroblast
Test: Multiplex assay against human fibroblast
Format: toxicity, cell-based
In short: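 Four dyes were applied at seeding to live cells: Hoechst33342, BioTracker Green Microtubule Cytoskeleton Dye, MitoTracker Red and Annexin V Alexa Fluor 680. Imaging after compound addition used a CQ1 microscope at 37°C and 5% CO2. CellPathfinder machine-learning gating then sorted cells into Hoechst high-intensity objects or normal cells, normal cells into healthy, pyknosed or fragmented nuclei, and pyknosed cells into mitotic or apoptotic, with tubulin, mitochondrial-mass and membrane-permeability phenotypes given as per cents of healthy-nucleus cells.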

[1] = 12 h, 1 µM, compound concentration 1 uM, replicate 1
[2] = 12 h, 1 µM, compound concentration 1 uM, replicate 2
[3] = 12 h, 10 µM, compound concentration 10 uM, replicate 1
[4] = 12 h, 10 µM, compound concentration 10 uM, replicate 2
[5] = 24 h, 1 µM, compound concentration 1 uM, replicate 1
[6] = 24 h, 1 µM, compound concentration 1 uM, replicate 2
[7] = 24 h, 10 µM, compound concentration 10 uM, replicate 1
[8] = 24 h, 10 µM, compound concentration 10 uM, replicate 2
[9] = 48 h, 1 µM, compound concentration 1 uM, replicate 1
[10] = 48 h, 1 µM, compound concentration 1 uM, replicate 2
[11] = 48 h, 10 µM, compound concentration 10 uM, replicate 1
[12] = 48 h, 10 µM, compound concentration 10 uM, replicate 2

SMILES: Cl.NCCc1ccc(O)c(O)c1 [DOPAMINE HYDROCHLORIDE]
- Population Apoptotic (%) [1]: 42%
- Population Fragmented Nuclei (%) [1]: 13%
- Population Healthy Nuclei (%) [1]: 63%
- Population Hoechst High Intensity Objects (%) [1]: 1%
- Population Membrane Permeable-Phenotype (%) [1]: 0%
- Population Mitochondria Different-Phenotype (%) [1]: 1%
- Population Mitotic Cells (%) [1]: 57%
- Population Normal (%) [1]: 98%
- Population Pyknosed Nuclei (%) [1]: 23%
- Population Tubulin-Different-Phenotype (%) [1]: 34%
- Total Cell Count [1]: 115
- Population Apoptotic (%) [2]: 44%
- Population Fragmented Nuclei (%) [2]: 34%
- Population Healthy Nuclei (%) [2]: 40%
- Population Membrane Permeable-Phenotype (%) [2]: 4%
- Population Mitochondria Different-Phenotype (%) [2]: 6%
- Population Mitotic Cells (%) [2]: 55%
- Population Pyknosed Nuclei (%) [2]: 24%
- Population Tubulin-Different-Phenotype (%) [2]: 45%
- Total Cell Count [2]: 152
- Population Apoptotic (%) [3]: 56%
- Population Fragmented Nuclei (%) [3]: 14%
- Population Healthy Nuclei (%) [3]: 62%
- Population Hoechst High Intensity Objects (%) [3]: 3%
- Population Membrane Permeable-Phenotype (%) [3]: 0%
- Population Mitochondria Different-Phenotype (%) [3]: 3%
- Population Mitotic Cells (%) [3]: 43%
- Population Normal (%) [3]: 96%
- Population Pyknosed Nuclei (%) [3]: 23%
- Population Tubulin-Different-Phenotype (%) [3]: 14%
- Total Cell Count [3]: 135
- Population Apoptotic (%) [4]: 41%
- Population Fragmented Nuclei (%) [4]: 35%
- Population Healthy Nuclei (%) [4]: 40%
- Population Hoechst High Intensity Objects (%) [4]: 4%
- Population Membrane Permeable-Phenotype (%) [4]: 6%
- Population Mitochondria Different-Phenotype (%) [4]: 6%
- Population Mitotic Cells (%) [4]: 58%
- Population Normal (%) [4]: 95%
- Population Tubulin-Different-Phenotype (%) [4]: 44%
- Total Cell Count [4]: 127
- Population Apoptotic (%) [5]: 55%
- Population Fragmented Nuclei (%) [5]: 14%
- Population Healthy Nuclei (%) [5]: 69%
- Population Hoechst High Intensity Objects (%) [5]: 0%
- Population Membrane Permeable-Phenotype (%) [5]: 1%
- Population Mitochondria Different-Phenotype (%) [5]: 1%
- Population Mitotic Cells (%) [5]: 44%
- Population Normal (%) [5]: 99%
- Population Pyknosed Nuclei (%) [5]: 16%
- Population Tubulin-Different-Phenotype (%) [5]: 31%
- Total Cell Count [5]: 112
- Population Apoptotic (%) [6]: 51%
- Population Fragmented Nuclei (%) [6]: 34%
- Population Healthy Nuclei (%) [6]: 47%
- Population Hoechst High Intensity Objects (%) [6]: 2%
- Population Membrane Permeable-Phenotype (%) [6]: 7%
- Population Mitochondria Different-Phenotype (%) [6]: 0%
- Population Mitotic Cells (%) [6]: 48%
- Population Normal (%) [6]: 97%
- Population Pyknosed Nuclei (%) [6]: 18%
- Population Tubulin-Different-Phenotype (%) [6]: 37%
- Total Cell Count [6]: 150
- Population Apoptotic (%) [7]: 55%
- Population Fragmented Nuclei (%) [7]: 16%
- Population Healthy Nuclei (%) [7]: 69%
- Population Hoechst High Intensity Objects (%) [7]: 2%
- Population Membrane Permeable-Phenotype (%) [7]: 1%
- Population Mitochondria Different-Phenotype (%) [7]: 5%
- Population Mitotic Cells (%) [7]: 44%
- Population Normal (%) [7]: 97%
- Population Pyknosed Nuclei (%) [7]: 13%
- Population Tubulin-Different-Phenotype (%) [7]: 22%
- Total Cell Count [7]: 136
- Population Apoptotic (%) [8]: 47%
- Population Fragmented Nuclei (%) [8]: 37%
- Population Healthy Nuclei (%) [8]: 46%
- Population Hoechst High Intensity Objects (%) [8]: 3%
- Population Membrane Permeable-Phenotype (%) [8]: 3%
- Population Mitochondria Different-Phenotype (%) [8]: 7%
- Population Mitotic Cells (%) [8]: 52%
- Population Normal (%) [8]: 96%
- Population Pyknosed Nuclei (%) [8]: 15%
- Population Tubulin-Different-Phenotype (%) [8]: 56%
- Total Cell Count [8]: 126
- Population Apoptotic (%) [9]: 36%
- Population Fragmented Nuclei (%) [9]: 22%
- Population Healthy Nuclei (%) [9]: 66%
- Population Hoechst High Intensity Objects (%) [9]: 6%
- Population Membrane Permeable-Phenotype (%) [9]: 1%
- Population Mitochondria Different-Phenotype (%) [9]: 2%
- Population Mitotic Cells (%) [9]: 63%
- Population Normal (%) [9]: 93%
- Population Pyknosed Nuclei (%) [9]: 10%
- Population Tubulin-Different-Phenotype (%) [9]: 28%
- Total Cell Count [9]: 110
- Population Apoptotic (%) [10]: 38%
- Population Fragmented Nuclei (%) [10]: 33%
- Population Healthy Nuclei (%) [10]: 52%
- Population Membrane Permeable-Phenotype (%) [10]: 5%
- Population Mitochondria Different-Phenotype (%) [10]: 3%
- Population Mitotic Cells (%) [10]: 61%
- Population Pyknosed Nuclei (%) [10]: 14%
- Population Tubulin-Different-Phenotype (%) [10]: 43%
- Total Cell Count [10]: 159
- Population Apoptotic (%) [11]: 87%
- Population Fragmented Nuclei (%) [11]: 21%
- Population Healthy Nuclei (%) [11]: 66%
- Population Hoechst High Intensity Objects (%) [11]: 4%
- Population Membrane Permeable-Phenotype (%) [11]: 0%
- Population Mitochondria Different-Phenotype (%) [11]: 4%
- Population Mitotic Cells (%) [11]: 12%
- Population Normal (%) [11]: 95%
- Population Pyknosed Nuclei (%) [11]: 11%
- Population Tubulin-Different-Phenotype (%) [11]: 25%
- Total Cell Count [11]: 141
- Population Apoptotic (%) [12]: 90%
- Population Fragmented Nuclei (%) [12]: 31%
- Population Healthy Nuclei (%) [12]: 60%
- Population Hoechst High Intensity Objects (%) [12]: 0%
- Population Membrane Permeable-Phenotype (%) [12]: 7%
- Population Mitotic Cells (%) [12]: 10%
- Population Normal (%) [12]: 99%
- Population Pyknosed Nuclei (%) [12]: 8%
- Population Tubulin-Different-Phenotype (%) [12]: 56%
- Total Cell Count [12]: 116
